Measured values taken from ChEMBL document CHEMBL1152545, “Fluorinated indazoles as novel selective inhibitors of nitric oxide synthase (NOS): synthesis and biological evaluation” (Bioorg Med Chem, 2009).

Legend:
Nitric oxide synthase 1 [1] = target: T1, Nitric oxide synthase 1 (Homo sapiens, UniProt P29475); test: Inhibition of NOS1
[2] = target: Nitric oxide synthase, inducible (Rattus norvegicus) (UniProt Q06518); test: Inhibition of Wistar rat NOS2 assessed as L-[3H]citrulline formation at 1 mM by liquid scintillation counting relative to control in presence of EDTA
Summary of the method: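 NOS-II source: lung homogenate (0.1 g/mL, Tris/DTT/protease inhibitors, pH 7.6, 2500g supernatant) from male Wistar rats 6 h after iv LPS 10 mg/kg in saline. 10 µL sample incubated 30 min at 37 °C with 10 µM L-arginine plus 40 nM L-3H-arginine, H4-biopterin, FAD, CaCl2, 10 mM EDTA; NADPH started reaction. Compound 1 mM; three experiments in triplicate; mean ± SEM.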

[3] = target: Nitric oxide synthase, inducible (Homo sapiens, UniProt P35228); test: Inhibition of NOS2
Summary of the method: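 NOS-II source was lung homogenate (2500g supernatant) from male Wistar rats killed 6 h after iv LPS 10 mg/kg. Incubation ran 30 min at 37 °C, pH 7.6, with 10 µM L-arginine, 40 nM L-3H-arginine, cofactors and 0.75 mM NADPH, plus 10 mM EDTA to exclude NOS-I. Read-out was 3H-citrulline formed. Compounds were tested at 1 mM, or 0.1–1 mM for dose-response, in three experiments run in triplicate.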

Nitric oxide synthase 1 [4] = target: T1, Nitric oxide synthase 1; test: Inhibition of recombinant NOS1 assessed as citrulline formation
[5] = target: Nitric oxide synthase, inducible (Rattus norvegicus) (UniProt Q06518); test: Inhibition of Wistar rat NOS2 assessed as enzyme activity at 0.1 mM by liquid scintillation counting relative to control in presence of EDTA; set-up: scale not given: the % may be the effect or the level left
Summary of the method: (§1)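 Lung homogenate (0.1 g/mL, pH 7.6 Tris with protease inhibitors, 2500g supernatant) from male Wistar rats given 10 mg/kg LPS iv in saline 6 h before. L-3H-arginine (40 nM, plus 10 µM L-arginine) to L-3H-citrulline conversion, 0.75 mM NADPH, 30 min at 37 °C, 10 mM EDTA. Compound at 0.1, 0.5 or 1 mM. Three experiments in triplicate.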

[6] = target: Nitric oxide synthase, inducible (Rattus norvegicus) (UniProt Q06518); test: Inhibition of Wistar rat NOS2 assessed as enzyme activity at 0.5 mM by liquid scintillation counting relative to control in presence of EDTA; set-up: scale not given: the % may be the effect or the level left; summary of the method: as §1
[7] = target: Nitric oxide synthase, inducible (Rattus norvegicus) (UniProt Q06518); test: Inhibition of Wistar rat NOS2 assessed as L-[3H]citrulline formation by liquid scintillation counting relative to control in presence of EDTA; summary of the method: as §1
[8] = target: Nitric oxide synthase, inducible (Rattus norvegicus) (UniProt Q06518); test: Inhibition of Wistar rat NOS2 assessed as enzyme activity at 1 mM by liquid scintillation counting relative to control in presence of EDTA; set-up: scale not given: the % may be the effect or the level left; summary of the method: as §1

Nitric oxide synthase, inducible (Rattus norvegicus), sequence (Q06518 whole entry): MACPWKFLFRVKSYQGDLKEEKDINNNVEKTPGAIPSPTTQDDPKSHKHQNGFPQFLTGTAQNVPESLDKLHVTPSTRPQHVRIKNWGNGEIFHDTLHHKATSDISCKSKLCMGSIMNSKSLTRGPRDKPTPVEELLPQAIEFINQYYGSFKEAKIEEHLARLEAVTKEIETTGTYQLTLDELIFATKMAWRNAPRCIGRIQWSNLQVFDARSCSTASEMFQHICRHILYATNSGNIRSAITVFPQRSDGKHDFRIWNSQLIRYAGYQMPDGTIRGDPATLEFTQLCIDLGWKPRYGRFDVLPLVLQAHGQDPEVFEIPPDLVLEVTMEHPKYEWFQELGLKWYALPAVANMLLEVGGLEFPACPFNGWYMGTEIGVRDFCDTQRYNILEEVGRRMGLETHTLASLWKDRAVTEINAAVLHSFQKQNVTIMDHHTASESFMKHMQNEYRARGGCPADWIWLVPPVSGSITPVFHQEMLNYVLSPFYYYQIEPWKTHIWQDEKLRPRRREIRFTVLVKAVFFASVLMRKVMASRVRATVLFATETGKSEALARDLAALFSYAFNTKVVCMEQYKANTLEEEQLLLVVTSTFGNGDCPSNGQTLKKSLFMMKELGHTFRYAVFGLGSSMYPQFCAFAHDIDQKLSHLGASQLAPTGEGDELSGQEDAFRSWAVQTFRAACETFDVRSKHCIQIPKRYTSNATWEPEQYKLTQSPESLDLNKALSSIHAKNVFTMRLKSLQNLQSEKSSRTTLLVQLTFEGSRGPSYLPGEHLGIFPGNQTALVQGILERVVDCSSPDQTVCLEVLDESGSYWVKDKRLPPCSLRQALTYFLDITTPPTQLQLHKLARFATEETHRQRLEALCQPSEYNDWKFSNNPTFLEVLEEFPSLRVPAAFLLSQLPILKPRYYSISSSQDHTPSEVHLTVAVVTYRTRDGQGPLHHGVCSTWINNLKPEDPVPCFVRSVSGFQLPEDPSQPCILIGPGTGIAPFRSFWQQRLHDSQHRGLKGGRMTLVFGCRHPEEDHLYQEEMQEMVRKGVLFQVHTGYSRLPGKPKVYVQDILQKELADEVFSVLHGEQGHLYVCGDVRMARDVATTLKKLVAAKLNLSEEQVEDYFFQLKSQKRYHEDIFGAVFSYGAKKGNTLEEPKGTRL
Nitric oxide synthase, inducible, sequence (P35228 whole entry): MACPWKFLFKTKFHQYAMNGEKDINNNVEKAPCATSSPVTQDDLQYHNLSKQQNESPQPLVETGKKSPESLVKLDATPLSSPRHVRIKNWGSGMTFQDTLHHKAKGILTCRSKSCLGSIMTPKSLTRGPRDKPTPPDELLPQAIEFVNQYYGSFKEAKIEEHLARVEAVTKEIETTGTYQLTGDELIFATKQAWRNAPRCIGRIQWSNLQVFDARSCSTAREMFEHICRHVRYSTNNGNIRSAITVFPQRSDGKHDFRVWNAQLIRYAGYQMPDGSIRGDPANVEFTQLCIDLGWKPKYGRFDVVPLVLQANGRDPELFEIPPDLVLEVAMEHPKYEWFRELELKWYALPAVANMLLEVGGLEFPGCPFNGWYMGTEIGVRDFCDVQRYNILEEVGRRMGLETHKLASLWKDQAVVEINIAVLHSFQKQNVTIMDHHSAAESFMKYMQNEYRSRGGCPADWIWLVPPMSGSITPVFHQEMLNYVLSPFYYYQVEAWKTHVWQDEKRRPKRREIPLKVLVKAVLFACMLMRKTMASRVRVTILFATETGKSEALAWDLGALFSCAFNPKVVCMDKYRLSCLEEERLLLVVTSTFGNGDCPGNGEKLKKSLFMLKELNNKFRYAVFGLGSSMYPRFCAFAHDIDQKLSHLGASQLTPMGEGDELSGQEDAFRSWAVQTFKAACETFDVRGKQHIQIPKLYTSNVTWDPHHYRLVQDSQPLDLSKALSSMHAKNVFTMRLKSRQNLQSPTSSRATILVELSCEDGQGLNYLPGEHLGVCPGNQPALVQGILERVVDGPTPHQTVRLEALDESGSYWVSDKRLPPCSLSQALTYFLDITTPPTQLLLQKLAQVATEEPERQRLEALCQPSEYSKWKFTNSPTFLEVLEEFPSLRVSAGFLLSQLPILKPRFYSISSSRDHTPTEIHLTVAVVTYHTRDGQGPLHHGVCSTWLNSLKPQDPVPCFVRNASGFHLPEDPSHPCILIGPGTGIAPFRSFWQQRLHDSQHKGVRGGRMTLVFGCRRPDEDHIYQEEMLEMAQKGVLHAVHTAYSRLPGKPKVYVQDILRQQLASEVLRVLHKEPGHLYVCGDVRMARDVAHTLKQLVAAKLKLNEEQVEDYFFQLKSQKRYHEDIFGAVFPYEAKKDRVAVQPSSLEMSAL
T1 sequence (P29475 whole entry): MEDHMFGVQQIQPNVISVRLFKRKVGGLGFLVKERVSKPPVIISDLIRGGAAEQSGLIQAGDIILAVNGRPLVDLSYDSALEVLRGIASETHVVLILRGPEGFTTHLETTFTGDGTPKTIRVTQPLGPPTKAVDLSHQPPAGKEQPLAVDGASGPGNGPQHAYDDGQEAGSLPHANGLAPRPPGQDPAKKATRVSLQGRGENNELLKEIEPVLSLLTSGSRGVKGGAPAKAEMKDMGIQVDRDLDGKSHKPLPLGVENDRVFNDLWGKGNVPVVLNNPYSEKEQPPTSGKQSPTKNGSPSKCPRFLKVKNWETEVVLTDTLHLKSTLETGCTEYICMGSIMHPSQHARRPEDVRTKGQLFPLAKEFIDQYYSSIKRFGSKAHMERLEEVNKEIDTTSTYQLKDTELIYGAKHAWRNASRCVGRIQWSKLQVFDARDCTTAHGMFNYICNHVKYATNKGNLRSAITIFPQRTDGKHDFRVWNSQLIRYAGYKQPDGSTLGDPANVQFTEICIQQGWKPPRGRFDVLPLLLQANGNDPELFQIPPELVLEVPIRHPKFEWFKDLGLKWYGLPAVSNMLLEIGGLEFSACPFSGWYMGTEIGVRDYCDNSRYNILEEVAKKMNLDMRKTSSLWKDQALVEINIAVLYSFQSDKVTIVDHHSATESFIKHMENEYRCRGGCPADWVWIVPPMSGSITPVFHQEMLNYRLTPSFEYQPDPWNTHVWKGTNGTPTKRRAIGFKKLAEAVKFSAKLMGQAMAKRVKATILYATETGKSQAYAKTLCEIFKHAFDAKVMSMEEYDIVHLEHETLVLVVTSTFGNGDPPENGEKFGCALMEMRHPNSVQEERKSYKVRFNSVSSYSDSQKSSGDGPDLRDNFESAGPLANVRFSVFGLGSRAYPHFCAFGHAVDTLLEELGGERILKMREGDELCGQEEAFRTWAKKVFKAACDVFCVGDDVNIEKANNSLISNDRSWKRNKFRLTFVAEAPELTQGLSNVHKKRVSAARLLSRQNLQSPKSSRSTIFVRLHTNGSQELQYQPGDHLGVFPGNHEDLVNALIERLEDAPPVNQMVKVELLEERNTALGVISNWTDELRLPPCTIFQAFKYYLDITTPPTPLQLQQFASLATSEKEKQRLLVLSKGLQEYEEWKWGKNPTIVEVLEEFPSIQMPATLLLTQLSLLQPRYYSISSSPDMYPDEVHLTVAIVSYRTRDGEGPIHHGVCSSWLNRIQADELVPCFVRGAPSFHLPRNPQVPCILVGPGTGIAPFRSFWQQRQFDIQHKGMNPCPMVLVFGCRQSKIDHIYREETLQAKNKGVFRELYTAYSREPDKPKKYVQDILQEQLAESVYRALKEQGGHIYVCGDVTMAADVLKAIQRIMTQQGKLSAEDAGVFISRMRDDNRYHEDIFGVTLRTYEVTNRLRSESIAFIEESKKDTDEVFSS

Row | inhibition [2] | SMILES | IC50 (Nitric oxide synthase 1 [1]) | other results
1 |  | Ic1ccc2[nH]ncc2c1 | 37 µM | 
2 | 25% | Cn1ncc2cccc([N+](=O)[O-])c21 |  | 
3 | 83% | Cc1n[nH]c2c(F)c(F)c(F)c(F)c12 |  | 
4 | 20% | CC12CCC(C3C=NN=C31)C2(C)C (racemic) |  | 
5 |  | O=[N+]([O-])c1ccc2c(Cl)n[nH]c2c1 | 158 µM | 
6 | 37% | Fc1c(F)c(F)c2c(-c3ccccc3)n[nH]c2c1F |  | 
7 |  | O=[N+]([O-])c1ccc2[nH]ncc2c1 | 47 µM | 
8 |  | Clc1ccc2cn[nH]c2c1 | 22 µM | 
9 |  | c1ccc2[nH]ncc2c1 [INDAZOLE] |  | IC50 (Nitric oxide synthase 1 [4]): 178 µM
10 |  | O=c1[nH][nH]c2ccccc12 |  | IC50 (Nitric oxide synthase 1 [4]): > 1000 µM
11 |  | Nc1ccc2[nH]ncc2c1 |  | IC50 (Nitric oxide synthase 1 [4]): > 1000 µM
12 |  | Ic1cccc2[nH]ncc12 | 17 µM | 
13 |  | Clc1cccc2cn[nH]c12 | 4.2 µM | 
14 | 4% | Cc1n[nH]c2c1C(=O)CCC2 |  | 
15 |  | Nc1cccc2cn[nH]c12 |  | IC50 (Nitric oxide synthase 1 [4]): 115 µM
16 | 36% | Cn1cc2cccc([N+](=O)[O-])c2n1 |  | 
17 |  | Clc1cccc2[nH]ncc12 | 44 µM | 

Row | inhibition [2] | SMILES | IC50 (Nitric oxide synthase 1 [1]) | other results
18 |  | Brc1ccc2[nH]ncc2c1 | 72 µM | 
19 | 6% | Oc1n[nH]c2c(F)c(F)c(F)c(F)c12 |  | 
20 | 2% | CC1(C)CC(=O)c2cn[nH]c2C1 |  | 
21 |  | O=[N+]([O-])c1ccc2cn[nH]c2c1 | 32 µM | 
22 | 10% | Cn1nc(Br)c2cccc([N+](=O)[O-])c21 |  | 
23 |  | Brc1ccc2cn[nH]c2c1 | 4.3 µM | 
24 |  | Nc1ccc2cn[nH]c2c1 |  | IC50 (Nitric oxide synthase 1 [4]): > 1000 µM
25 |  | Brc1cccc2cn[nH]c12 | 14 µM | 
26 |  | Brc1cccc2[nH]ncc12 | 2.4 µM | 
27 | 23% | O=C1CCCc2[nH]ncc21 |  | 
28 |  | O=[N+]([O-])c1cccc2[nH]ncc12 | 3.1 µM | 
29 |  | Clc1n[nH]c2ccccc12 |  | IC50 (Nitric oxide synthase 1 [4]): 100 µM
30 |  | CCc1n[nH]c2ccccc12 |  | IC50 (Nitric oxide synthase 1 [4]): 310 µM
31 | 21% | Fc1c(F)c(F)c2c(C(F)(F)F)n[nH]c2c1F |  | 
32 | 22% | Cc1n[nH]c2c1C(=O)CC(C)(C)C2 |  | 
33 |  | Clc1ccc2[nH]ncc2c1 | 59 µM | 
34 | 7% | Cn1nc2c([N+](=O)[O-])cccc2c1Br |  | 

Row | SMILES | inhibition [2] | IC50 (Nitric oxide synthase 1 [1]) | other results
35 | O=[N+]([O-])c1cccc2cn[nH]c12 [7-NITROINDAZOLE] | 84% |  | IC50 [3]: 5.8 µM
36 | Fc1c(F)c(F)c(-c2n[nH]c3c(F)c(F)c(F)c(F)c23)c(F)c1F | 80% |  | Activity [5]: 90%; Activity [6]: 58%; inhibition [7]: Dose-dependent effect; IC50 [3]: 400 µM; Activity [8]: 20%
37 | O=[N+]([O-])c1cccc2c(Br)n[nH]c12 | 97% | 0.17 µM | IC50 [3]: 0.29 µM
